These results are taken from PMC7439439 (Science Advances, 2020).

SMILES strings stand for the structures. Where two headings read alike, the source gives them in different places.

In data set [1] the test system is SF8628 orthotopic DIPG tumors. Nature of the data set: Orthotopic SF8628 xenograft, histology after treatment. Format: in vivo, SCID mice. In short, it runs like this:
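NOD/SCID mice received 1 million luciferase-transduced SF8628 cells stereotactically into the pons (1.0 mm right, 0.5 mm posterior, 5.0 mm deep from lambda). Treatment started 21–24 days later over 2 weeks, using four CED infusions about 72 h apart, each over 6 min at 1.67 μl/min. Brains were then harvested. Nuclei on H&E and Ki67+ nuclei were counted on ≥5 40× fields. Apoptosis index was Cc3+ cells divided by tumour area × cellularity. H3Ac+ nuclei were counted per 10× field after colour deconvolution, Gaussian blur and thresholding.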

The subject of a further data set is RCAS-based DIPG tumors. Nature of the data set: Survival study in tumor-bearing RCAS mice. Format: in vivo. In a few lines:
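DIPG was induced in 3–5-day-old Ntva/p53fl/fl pups by pontine injection of DF1 cells carrying RCAS-PDGFB, H3K27M-GFP, CRE and luciferase. From day 21–24, over 2 weeks, mice received one of: intraperitoneal 10 mg/kg in 10% DMSO/36% PEG/54% PBS; intraperitoneal vehicle; or one or four CEDs of 10 μl, 100 μM in 1% DMSO/PBS (or vehicle), 72 h apart, each over 6 min. End point was ≥10% weight loss on two consecutive measurements, or other end points. Survival was analysed by log-rank.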

The conditions of data set [2]: 11 patients, oral formulation; cited from earlier work.
The conditions of data set [3]: primate studies, oral delivery; cited from earlier work.
Data set [4] concerns luciferase-tagged SF8628 flank tumors. As to the kind of experiment: Flank model of DIPG, intraperitoneal treatment. Format: in vivo, athymic-nude mice. In a few lines: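 Athymic-nude mice received subcutaneous right-flank implants of 40-mm3 chunks of luciferase-tagged SF8628 tumours grown in other nude mice. Tumour presence was confirmed by luciferase scan at 1 week. Dosing began at a mean caliper volume of 140 mm3: reference HDAC inhibitor 10 mg/kg, test compound 12 mg/kg (molecular-weight adjusted), or vehicle (10% DMSO, 36% PEG, 54% PBS). Dosing stopped at 1500 mm3 or euthanasia end points. Tumours were harvested on the last treatment day for acetylated-H3 immunoblot with GAPDH as loading control.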

Another data set is described as follows: Safety in mice. Format: in vivo.
Where [5] appears, read: four CED doses at 72-hour intervals.

On to `Cc1[nH]c2ccccc2c1CCNCc1ccc(/C=C/C(=O)NO)cc1` [panobinostat], for which the “H3Ac in tumor cells versus intraperitoneal vehicle” value in data set [1] (setting [5]) is reported as “increase in H3Ac in tumor cells”. Moreover, the “Ki67+ cycling cells versus vehicle” value in data set [1] (setting [5]) is reported as “decrease in overall Ki67^+ cycling cells”. Further, the “apoptotic cell death, cleaved caspase-3 positive cells” value in data set [1] (setting [5]) was “increase in apoptotic cell death”. Further, in data set [1] (four CED doses at 72-hour intervals, H&E), the “tumor cellularity versus vehicle” value is given as “decrease in tumor cellularity”. For the same molecule, the “histological effects (cellularity, Ki67, Cc3, H3Ac)” value in data set [1] (systemic treatment) was “failed to achieve any of these results”. Also, the median survival is recorded as 63 days in the data set on RCAS-based DIPG tumors (4× CED, 10 μl 100 μM, 72 hours apart); 35 days with RCAS-based DIPG tumors (intraperitoneally, 10 mg/kg, over 2 weeks); 37.5 days in the data set on RCAS-based DIPG tumors (single CED session, 10 μl 100 μM). Further, the “detection in CSF” value is reported as “not detected” in data set [2] and “failed at detecting significant amounts” in data set [3]. The “H3Ac in tumors by Western blotting” value in data set [4] (animals sacrificed on the last day of treatment) is recorded as “recovery of H3Ac”. In addition, in data set [4] (caliper tumor volume, daily intraperitoneal for 2 weeks), the “tumor growth compared to vehicle” value is recorded as “slowed down tumor growth”. Moreover, the “toxicity after systemic injections” value in the data set “Safety in mice” is “significant toxicities including weight loss”.
